Assay outcomes from PubChem BioAssay.
The list is not random: actives were taken first. Their share in the collection is about 2.2%.
PABP FP inh = blocks human PABP binding to poly(A) RNA. P11940. fluorescence polarization. calls only at 35 µM. hit rate 1% among 290,000;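 further: calls also rest on retests at 20 µM and on dose response follow-up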
VIM-2 inhibitor = inhibitors of Pseudomonas aeruginosa VIM-2 metallo-beta-lactamase; hit rate 0.89% among 290,000; inhibition, % at 5.6 µM; purified VIM-2, nitrocefin hydrolysis, epi-absorbance fluorescence;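 active means inhibition above the mean of all tested compounds plus 3 SD, cutoff set per screening run, cut at about 7.5% in these data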;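 further: red hydrolysis product quenches plate fluorescence so inhibitors raise well fluorescence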
IMP-1 inh-1 = inhibitors of Pseudomonas aeruginosa IMP-1 metallo-beta-lactamase; purified IMP-1, nitrocefin hydrolysis, epi-absorbance fluorescence; inhibition, % at 5.6 µM; hit rate 0.45% among 290,000; AID 1556;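 active means inhibition above the mean plus 3 SD of all compounds in the same screening run, cut at about 4.5% in these data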
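System: purified recombinant IMP-1 beta-lactamase. Medium: Zinc- and detergent-supplemented HEPES buffer, pH 7.1. Compound: one 5.6 µM dose […]. Schedule: 15 min preincubation plus 25 min reaction at 25 °C. Technique: Epi-absorbance fluorescence, 480 nm excitation, 530 nm emission.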
PABP1 MLLE inh = blocks PAM2 peptide binding to the PABP1 MLLE domain. P11940. GST-MLLE / FITC-PAM2 fluorescence polarization. inhibition, % at 20 µM. hit rate 0.36% among 360,000. AID 588489; in the data active means inhibition above about 35%, passing the limit was not always enough
eIF4H inh = inhibitors of RNA binding by human eIF4H | Q15056 | eIF4H fluorescence polarization binding assay | inhibition, % at 35 µM | hit rate 0.94% among 290,000;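 further: calls also rest on retests at 20 µM and on dose response follow-up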
IMP-1 inh-2 = IMP-1 inhibition, counter-screen for VIM-2 inhibitors | shares compounds with VIM-2 inhibitor | purified IMP-1, nitrocefin hydrolysis, epi-absorbance fluorescence | inhibition, % at 5.6 µM | 1,300 tested, under 10 active
VIM-2 FRET inh = inhibits VIM-2 in FRET assay to exclude epi-absorbance artifacts; shares compounds with VIM-2 inhibitor; purified VIM-2, CCF2 FRET substrate hydrolysis; inhibition, % at 5.6 µM; hit rate 23% among 1,300;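 active means inhibition above the mean of all tested compounds plus 3 SD, cut at about 19% in these data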
TEM-1 inh = TEM-1 inhibition, counter-screen for VIM-2 inhibitors. shares compounds with VIM-2 inhibitor. Purified TEM-1, nitrocefin hydrolysis, epi-absorbance fluorescence. inhibition, % at 5.6 µM. hit rate 3% among 1,300;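 active means inhibition above that campaign's mean inhibition plus 3 SD, cut at about 0.46% in these data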
Target sequence (P62593 whole entry, looked up): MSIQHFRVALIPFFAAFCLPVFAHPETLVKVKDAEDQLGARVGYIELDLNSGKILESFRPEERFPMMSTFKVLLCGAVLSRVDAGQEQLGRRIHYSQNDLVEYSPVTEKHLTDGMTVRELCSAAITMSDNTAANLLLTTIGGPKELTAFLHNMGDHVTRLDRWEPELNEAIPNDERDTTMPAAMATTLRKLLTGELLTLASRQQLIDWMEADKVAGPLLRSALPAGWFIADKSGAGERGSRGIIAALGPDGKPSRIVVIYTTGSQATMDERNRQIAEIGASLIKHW
VIM-2 confirm 2 = confirmation of P. aeruginosa VIM-2 metallo-beta-lactamase inhibitors; shares compounds with VIM-2 inhibitor; purified VIM-2, nitrocefin hydrolysis, epi-absorbance; inhibition, % at 5.6 µM; hit rate 96% among 1,300;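 active means inhibition of the VIM-2 beta-lactamase enzyme above about 11% from the earlier first-round screen, limit read from the data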
Large screens that a line does not name were inactive (follow-up assays come after a bar, where shown). Unless noted, how the calls were made is not given here.

Cc1cccc(N(CC(O)CN2CCCC2)S(=O)(=O)c2ccccc2)c1 (stereo not drawn)	none
Cn1c(=O)c2c(SCc3cccnc3)nc(C3CC3)nc2n(C)c1=O	VIM-2 inhibitor 29.4 | IMP-1 inh-2 inactive | VIM-2 FRET inh inactive | TEM-1 inh inactive | VIM-2 confirm 2 49.0
COc1ccc(NC(=O)CSc2ccc(-c3ccco3)nn2)cc1	none
COc1ccc(Nc2cc(C)nc3nc(C)nn23)cc1Cl	VIM-2 inhibitor 19 | IMP-1 inh-2 inactive | VIM-2 FRET inh inactive | TEM-1 inh inactive | VIM-2 confirm 2 29
O=C(O)C1CCCN(S(=O)(=O)c2ccc(-c3ccc(=O)[nH]n3)s2)C1 (stereo not drawn)	none
O=S(=O)(NCCC1=CCCCC1)c1ccc(F)cc1	none
CN1CCN(c2ccc(NC(=O)c3ccc4c(c3)OCCO4)cc2)CC1	VIM-2 inhibitor 18 | IMP-1 inh-2 inactive | VIM-2 FRET inh inactive | TEM-1 inh inactive | VIM-2 confirm 2 34
O=C1NCC(COc2ccc(Cl)cc2)O1 (stereo not drawn)	none
CN1CCN(c2ccc(NC(=O)COc3ccccc3[N+](=O)[O-])cc2)CC1	VIM-2 inhibitor 45 | IMP-1 inh-2 inactive | VIM-2 FRET inh inactive | TEM-1 inh inactive | VIM-2 confirm 2 66
O=c1[nH]c(SCc2n[nH]c(=S)n2-c2ccccc2)nc2sc3c(c12)CCC3	VIM-2 inhibitor 20.9 | IMP-1 inh-2 inactive | VIM-2 FRET inh 45.1 | TEM-1 inh inactive | VIM-2 confirm 2 29.2
CCc1noc(C)c1C(=O)Nc1nc(-c2ccccc2)c(C(C)=O)s1	none (no result: PABP FP inh, VIM-2 inhibitor, IMP-1 inh-1, eIF4H inh)
O=C(COc1ccc2c3c(c(=O)oc2c1)CCC3)NCCN1CCOCC1	VIM-2 inhibitor 18.8 | IMP-1 inh-2 inactive | VIM-2 FRET inh inactive | TEM-1 inh inactive | VIM-2 confirm 2 25.0
COc1ccc(CNC(=O)CN(Cc2ccccc2)C(=O)CCC(=O)Nc2nccs2)cc1	none
COc1cc(OC)c(-c2nn3c(-c4ccco4)nnc3s2)cc1OC	VIM-2 inhibitor 36, eIF4H inh 75 | IMP-1 inh-2 inactive | VIM-2 FRET inh inactive | TEM-1 inh inactive | VIM-2 confirm 2 42
CCCCc1c(C)c(C#N)c2[nH]c3ccccc3n2c1=O	none
Cc1cc(-c2nn3c(-c4ccccc4)nnc3s2)c2ccccc2n1	VIM-2 inhibitor 12.7 | IMP-1 inh-2 inactive | VIM-2 FRET inh inactive | TEM-1 inh inactive | VIM-2 confirm 2 35.4
CCc1cc(=O)oc2cc(C)cc(OC(C)C(=O)NCCCn3ccnc3)c12 (stereo not drawn)	VIM-2 inhibitor 36.5 | IMP-1 inh-2 inactive | VIM-2 FRET inh inactive | TEM-1 inh inactive | VIM-2 confirm 2 49.2
Cc1ccc(C(=O)COC(=O)c2cn(-c3ccccc3)nc2-c2ccccc2)cc1[N+](=O)[O-]	none
O=C(Nc1ccc(C(=O)N2CCOCC2)cc1)c1ccc([N+](=O)[O-])cc1	none
N#CCC(=O)Nc1ccc(C(=O)OCC(=O)Nc2cccc(C(F)(F)F)c2)cc1	none
C=CCN(CC=C)Cc1c(O)ccc2c1oc(=O)c1ccccc12	VIM-2 inhibitor 17 (no result: PABP FP inh, eIF4H inh) | IMP-1 inh-2 inactive | VIM-2 FRET inh inactive | TEM-1 inh inactive | VIM-2 confirm 2 44
CCCc1[nH][nH]c(=O)c1C(c1ccc(Cl)cc1)C(C#N)C#N (stereo not drawn)	VIM-2 inhibitor 12 | IMP-1 inh-2 inactive | VIM-2 FRET inh inactive | TEM-1 inh inactive | VIM-2 confirm 2 inactive
COc1cc2c(cc1OC)C(C)N(C(=O)C(NC(=O)c1ccccc1)C(C)C)CC2 (stereo not drawn)	none
O=c1oc2cc(O[C@@H]3OC[C@@H](O)[C@H](O)[C@H]3O)ccc2c2ccccc12	VIM-2 inhibitor 16 | IMP-1 inh-2 inactive | VIM-2 FRET inh inactive | TEM-1 inh inactive | VIM-2 confirm 2 28
O=C(O)CCC(=O)N1CCN(c2ccc(C(=O)c3ccc(F)cc3)cc2)CC1	VIM-2 inhibitor 15.9 | IMP-1 inh-2 inactive | VIM-2 FRET inh inactive | TEM-1 inh inactive | VIM-2 confirm 2 inactive
COc1cc(/C=N/n2c(-c3ccc4c(c3)NC(=O)CO4)csc2=Nc2cccc(C)c2)ccc1O	none
COc1ccc(CCNC(=O)c2cc3c(cc2Cl)N2CCCCCC2=NS3(=O)=O)cc1	none (no result: PABP FP inh, VIM-2 inhibitor, IMP-1 inh-1, eIF4H inh)
